# Results of several laboratories.
# Protocols differ between the studies behind these lines.
# Target: Testis-specific serine/threonine-protein kinase 3 (TSSK3, Homo sapiens, UniProt Q96PN8)
# Residues used in one study (Q96PN8 1-268): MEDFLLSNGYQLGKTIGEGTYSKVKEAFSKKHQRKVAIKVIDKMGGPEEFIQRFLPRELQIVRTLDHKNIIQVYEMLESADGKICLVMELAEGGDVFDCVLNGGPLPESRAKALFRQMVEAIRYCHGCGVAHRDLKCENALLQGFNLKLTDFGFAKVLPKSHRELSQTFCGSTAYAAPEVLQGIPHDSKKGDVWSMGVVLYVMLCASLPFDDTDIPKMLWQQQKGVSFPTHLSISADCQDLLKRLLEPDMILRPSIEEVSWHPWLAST
SMILES,effect on,method,tested at,remaining binding [%]
COc1cnc(Nc2cccc(S(N)(=O)=O)c2)nc1N1CCN(c2ccccc2)C(=O)C1,binding,competition with immobilised ligand,1 µM,90
CCS(=O)(=O)c1cc2cc(C[C@](O)(CC(C)(C)c3ccc(F)cc3C(N)=O)C(F)(F)F)[nH]c2cn1,cell-free assay,competition with immobilised ligand,1 µM,100
CN(C)c1ncc(F)c(-c2cnn3ncccc23)n1,binding,,1 µM,99
Cc1c(NC(=O)c2cc(C(N)=O)nc3cc(F)ccc23)c(C(F)(F)F)nn1Cc1ccc(C(C)(C)C)cc1,cell-free assay,competition with immobilised ligand,1 µM,100
COc1ccnn2ncc(-c3ccnc(N(C)C)n3)c12,binding,,1 µM,100
O=C(c1ccc(Nc2nccc(-c3cc4ccccc4s3)n2)cc1)N1CCC(N2CCCC2)CC1,binding,competition with immobilised ligand,1 µM,100
FC(F)(F)Oc1cccc(-c2cnc3ccc(-c4ccncc4)nn23)c1,binding,competition with immobilised ligand,5 µM,91
COc1cc(-c2cn(C3CCc4c(F)cccc4N(CC(F)(F)F)C3=O)nn2)ccc1-n1cnc(C)c1 (stereo not drawn),cell-free assay,competition with immobilised ligand,1 µM,97
C[C@@H]1CCN(c2nccc(-c3cnn4ncccc34)n2)C1,binding,,1 µM,78
COc1ncc2cc3ccccc3nc2c1C#N,cell-free assay,competition with immobilised ligand,5 µM,90
O=C(NCCCN1CCOCC1)c1ccc(Nc2ncc(Cl)c(-c3ccc(Cl)s3)n2)cc1,binding,competition with immobilised ligand,1 µM,100
CN([C@@H]1CCc2c(CC(=O)O)c3cc(S(C)(=O)=O)ccc3n2C1)S(=O)(=O)c1ccc(F)cc1,cell-free assay,competition with immobilised ligand,1 µM,100
O=C(Nc1c[nH]nc1C(=O)NC1CCNCC1)c1cc(F)cc(F)c1,binding,competition with immobilised ligand,1 µM,100
O=C(c1ccc(Nc2ncc(Cl)c(-c3ccc(Cl)s3)n2)cc1)N1CCC(N2CCCC2)CC1,binding,competition with immobilised ligand,1 µM,100
CN(c1nccc(-c2cnn3ncccc23)n1)C1CC1,binding,,1 µM,99
CC1=C(C#N)[C@@H](c2ccc3[nH]nc(C)c3c2)C(C#N)=C(c2ccc(Cl)cc2)N1,cell-free assay,competition with immobilised ligand,1 µM,100
CN(CCCC(F)(F)F)c1nccc(-c2cnn3ncccc23)n1,binding,,1 µM,85
C[C@@H](c1ccc(-n2cnc3c(N)ncnc32)cc1)N1CCc2nn(C)c(Cc3ccccc3)c2C1=O,binding,competition with immobilised ligand,0.1 µM,70
CCCCN(CCCC)C(=O)CN1C[C@H](c2cc(OC)c3c(c2)OCO3)[C@@H](C(=O)O)[C@@H]1CC(C)(C)CCC,cell-free assay,competition with immobilised ligand,1 µM,100
N[C@H]1CCN(c2nccc(-c3cnn4ncccc34)n2)C1,binding,,1 µM,88
Nc1ncc2c(n1)-c1c([nH]c3ccc(C#CC4CC4)cc13)CCCC2,binding,competition with immobilised ligand,1 µM,70
